In brackets after ≈: the same amount, converted by molar mass.
Columns and labels:
[1] = tested on: Mycobacterium tuberculosis; test: Antimycobacterial activity against wild type Mycobacterium tuberculosis H37Rv ATCC 27294 after 2 weeks; assay type: functional; conditions: 336 h
How it was run: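 Aerobic MIC99: Mtb H37Rv grown to OD 0.5 in 7H9 broth with 0.05% Tween 80, 0.2% glycerol, ADC; diluted 1:1000. Compounds from DMSO stocks, 2-fold series giving 8 dilutions (1000 μM – 7.8 μM). 2 weeks at 37°C, growth read macroscopically; MIC99 = concentration preventing 99% growth. Three independent determinations.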

[2] = tested on: Mycobacterium tuberculosis; test: Antimycobacterial activity against wild type Mycobacterium tuberculosis H37Rv NRP-2 stage after 3 weeks under anaerobic condition; assay type: functional
How it was run: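 Early-log Mtb in glycerol-free Dubos broth diluted 100-fold, sealed tubes (headspace ratio 0.5), stirred 180 rpm 20 days to NRP-2 (methylene blue reference). Cells exposed to two-fold drug dilutions (1.95-500 μM) with DMSO control, anaerobically at 37°C for 7 days. Washed thrice, serially diluted, spotted on 7H11 agar; after 3 weeks at 37°C, MAC = 90% reduction in visible growth.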

[3] = tested on: Mycobacterium tuberculosis; test: Ratio of Kcat/Km for Mycobacterium tuberculosis F420-dependent nitroreductase by Michaelis-Menten equation; parameters: unit not given here
How it was run: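 MBP-tagged Rv3547 (Ddn) expressed in E. coli (300 μM IPTG, 37 °C), amylose-affinity purified. F420H2 made enzymatically with Mtb FGD1, which was heat-inactivated (55°C, 15 min) and removed by ultrafiltration. Reactions in phosphate buffer pH 7.4, 50 μM F420, 0.6 μM enzyme, varying nitroimidazole concentrations, 25°C. Initial rates from absorbance gain at 400 nm (ε400 = 25.71 mM−1 cm−1).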

Structure (SMILES): Cc1nc([N+](=O)[O-])cn1CCO
- MIC [1]: > 300 µM
- MAC [2]: >500 µM

Structure (SMILES): Cc1ncc([N+](=O)[O-])n1CCO [METRONIDAZOLE]
- MIC [1]: > 300 µM
- MAC [2]: 62.5 µM

Structure (SMILES): COc1ncc([N+](=O)[O-])n1CCO
- MIC [1]: > 100 µM
- MAC [2]: >500 µM

Structure (SMILES): O=[N+]([O-])c1cnc2n1C[C@H](O)CC2
- MIC [1]: > 100 µM
- MAC [2]: >500 µM

Structure (SMILES): FC(F)(F)Oc1ccc(CO[C@@H]2COc3nccn3C2)cc1
- MIC [1]: > 160 µM
- MAC [2]: >500 µM

Structure (SMILES): Cc1ncc([N+](=O)[O-])n1CCOCc1ccc(OC(F)(F)F)cc1
- MIC [1]: > 145 µM
- MAC [2]: 250 µM
- kcat/Km [3]: 0.005

Structure (SMILES): Cc1nc([N+](=O)[O-])cn1CCOCc1ccc(OC(F)(F)F)cc1
- MIC [1]: > 145 µM
- MAC [2]: >500 µM

Structure (SMILES): O=[N+]([O-])c1cnc2n1C[C@H](OCc1ccc(OC(F)(F)F)cc1)CO2
- MIC [1]: 4 µM (≈ 1.44 µg/mL)
- MAC [2]: 31.25 µM
- kcat/Km [3]: 0.0817

Structure (SMILES): O=[N+]([O-])c1cn2c(n1)OC[C@@H](OCc1ccc(OC(F)(F)F)cc1)C2 [PRETOMANID]
- MIC [1]: 0.8 µM (≈ 0.287 µg/mL)
- MAC [2]: 8 µM
- kcat/Km [3]: 0.145

Structure (SMILES): O=[N+]([O-])c1cn2c(n1)OC[C@@H](O)C2
- MIC [1]: > 100 µM
- MAC [2]: 250 µM
- kcat/Km [3]: 0.005

Structure (SMILES): O=[N+]([O-])c1cnc2n1C[C@@H](O)CC2
- MIC [1]: > 100 µM
- MAC [2]: >100 µM

Structure (SMILES): O=[N+]([O-])c1cnc2n1C[C@H](O)CO2
- MIC [1]: 12.5 µM (≈ 2.31 µg/mL)
- MAC [2]: 125 µM
- kcat/Km [3]: 0.003

Structure (SMILES): CO[C@@H]1COc2nc([N+](=O)[O-])cn2C1
- MIC [1]: > 125 µM
- MAC [2]: 250 µM
- kcat/Km [3]: 0.0079

Structure (SMILES): O=[N+]([O-])c1cn2c(n1)CC[C@@H](OCc1ccc(OC(F)(F)F)cc1)C2
- MIC [1]: 25 µM (≈ 8.93 µg/mL)
- MAC [2]: 250 µM
- kcat/Km [3]: 0.0235

Structure (SMILES): O=[N+]([O-])c1cn2c(n1)C=C[C@@H](OCc1ccc(OC(F)(F)F)cc1)C2
- MIC [1]: 25 µM (≈ 8.88 µg/mL)
- MAC [2]: 62.5 µM
- kcat/Km [3]: 0.0476

Structure (SMILES): COc1nc([N+](=O)[O-])cn1CCOCc1ccc(OC(F)(F)F)cc1
- MIC [1]: 6.25 µM (≈ 2.26 µg/mL)
- MAC [2]: 250 µM
- kcat/Km [3]: 0.03

— ChEMBL document CHEMBL1140917, “Structure-activity relationships of antitubercular nitroimidazoles. 1. Structural features associated with aerobic and anaerobic activities of 4- and 5-nitroimidazoles” (2009)
